PMC3464052 (Journal of medicinal chemistry, 2012)
Where two headings read alike, the source gives them in different places.

Key:
mice [1] = assay: SmartCube automated behavioral signature; type: in vivo, mouse; details: i.p., 15 min before testing
human α4β2-nAChRs [2] = target: T1, human α4β2-nAChRs (Homo sapiens, UniProt P17787+P43681); details: cited from earlier work
mice [3] = assay: Mouse forced swim test; type: in vivo
human α4β2-nAChRs [4] = target: T1, human α4β2-nAChRs; assay: 86Rb+ ion flux assay, SH-EP1 cells; type: cell-based; details: mixture of HS and LS α4β2-nAChRs
Method in brief: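 Human α4β2-nAChRs stably expressed in SH-EP1 cells, as a mixture of high- and low-sensitivity forms. Agonist responses are expressed relative to a maximally efficacious concentration of the full agonist carbamylcholine. Inactivation of function is measured after a 10 min pre-exposure to test compound. Concentration-response curves are fitted by semi-logarithmic nonlinear regression.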

α4β2-nAChR = α4β2-nAChR (Rattus norvegicus, UniProt P09483+P12390); assay: [3H]epibatidine binding competition, heterologously expressed α4β2-nAChR; details: from Ki values
[5] = Liver microsome stability, mouse; type: in vitro ADME; details: mouse liver microsomes, 1 h, 2 μM
[6] = Liver microsome stability, rat; type: in vitro ADME; details: rat liver microsomes, 1 h, 2 μM
[7] = Liver microsome stability, dog; type: in vitro ADME; details: dog liver microsomes, 1 h, 2 μM
[8] = Liver microsome stability, human; type: in vitro ADME; details: human liver microsomes, 1 h, 2 μM
Ct-AChBP = Ct-AChBP (Capitella teleta, UniProt I6L8L2); assay: biochemical; type: binding
[9] = 1 h incubation, starting concentration 1 μM; ref [16]; cited from earlier work
[10] = intraperitoneally, 3 or 10 mg/kg

OCC[C@H]1C[C@@H]1c1cncc(OC[C@@H]2CCN2)c1 [compound 5]
SmartCube behavioral signature (mice [1]): signature of activity suggesting potential antidepressant-like effect | Agonism Efficacy at HS (human α4β2-nAChRs [2]; HS α4β2-nAChR, extrapolated using sazetidine-A as full agonist, ref [16]): 92±6% | Inactivation Efficacy (human α4β2-nAChRs [2]; mixture of HS and LS, ref [16]): 62±1% | Agonism Hill slope (human α4β2-nAChRs [2]; ref [16]): 1.0±0.4 | Inactivation Hill Slope (human α4β2-nAChRs [2]; ref [16]): −1.4±0.2

CN[C@H]1CC[C@@H](c2ccc(Cl)c(Cl)c2)c2ccccc21 [sertraline, reference compound]
effect on immobility in the forced swim test (mice [3]; positive control, 20 mg/kg): expected decrease in immobility

CC[C@H]1C[C@@H]1c1cncc(OC[C@@H]2CCN2)c1.O=C(O)C(F)(F)F [compound 10, 3-[(2(S)-Azetidinyl)methoxy]-5-((1S,2S)-2-ethylcyclopropyl)pyridine Trifluoroacetate]
Agonism Hill slope (human α4β2-nAChRs [4]): 1.1±0.2 | Inactivation Hill Slope (human α4β2-nAChRs [4]): −1.1±0.3 | SmartCube behavioral signature (mice [1]): signature of activity suggesting potential antidepressant-like effect | effect in the forced swim test (mice [3]; [10]): no significant effect

FCC[C@H]1C[C@@H]1c1cncc(OC[C@@H]2CCN2)c1.O=C(O)C(F)(F)F [compound 12, 3-[(2(S)-Azetidinyl)methoxy]-5-[(1S,2R)-2-(2-fluoroethyl)cyclopropyl]pyridine Trifluoroacetate]
selectivity for α4β2- over α3β4-nAChRs (α4β2-nAChR): greater than 16000 fold | Agonism Hill slope (human α4β2-nAChRs [4]): 1.3±0.5 | Inactivation Hill Slope (human α4β2-nAChRs [4]): −1.2±0.4 | SmartCube behavioral signature (mice [1]): signature of activity suggesting potential antidepressant-like effect | effect in the forced swim test (mice [3]; intraperitoneally or orally): antidepressant-like effect | minimal dose with significant reduction in immobility (mice [3]; intraperitoneally or orally): 3 mg/kg | compound remained unchanged [5]: no less than 98% | compound remained unchanged [6]: no less than 98% | compound remained unchanged [7]: no less than 98% | compound remained unchanged [8]: no less than 98%

CN1CCC[C@H]1c1cccnc1 [compound 1, nicotine, reference compound]
Agonism Hill slope (human α4β2-nAChRs [2]): 1.0±0.1 | Inactivation Hill Slope (human α4β2-nAChRs [2]): −0.8±0.09

CNC(=O)OCC[C@H]1C[C@@H]1c1cncc(OC[C@@H]2CCN2)c1 [compound 6]
Ki (Ct-AChBP): 22 ± 3 nM | SmartCube behavioral signature (mice [1]): signature of activity suggesting potential antidepressant-like effect | tested compound remained unchanged [9]: 98%

FC(F)C[C@H]1C[C@@H]1c1cncc(OC[C@@H]2CCN2)c1.O=C(O)C(F)(F)F [compound 13, 3-[(2(S)-Azetidinyl)methoxy]-5-[(1S,2R)-2-(2,2-difluoroethyl)cyclopropyl]pyridine Trifluoroacetate]
selectivity for α4β2- over α3β4-nAChRs (α4β2-nAChR): greater than 16000 fold | Agonism Hill slope (human α4β2-nAChRs [4]): 1.4±0.4 | Inactivation Hill Slope (human α4β2-nAChRs [4]): −1.1±0.3 | SmartCube behavioral signature (mice [1]): signature of activity suggesting potential antidepressant-like effect | effect in the forced swim test (mice [3]; [10]): no significant effect
